Published values pooled from the literature.
Target: Inhibitor of nuclear factor kappa-B kinase subunit epsilon (IKBKE, Homo sapiens, UniProt Q14164)
One construct used (Q14164 1-716): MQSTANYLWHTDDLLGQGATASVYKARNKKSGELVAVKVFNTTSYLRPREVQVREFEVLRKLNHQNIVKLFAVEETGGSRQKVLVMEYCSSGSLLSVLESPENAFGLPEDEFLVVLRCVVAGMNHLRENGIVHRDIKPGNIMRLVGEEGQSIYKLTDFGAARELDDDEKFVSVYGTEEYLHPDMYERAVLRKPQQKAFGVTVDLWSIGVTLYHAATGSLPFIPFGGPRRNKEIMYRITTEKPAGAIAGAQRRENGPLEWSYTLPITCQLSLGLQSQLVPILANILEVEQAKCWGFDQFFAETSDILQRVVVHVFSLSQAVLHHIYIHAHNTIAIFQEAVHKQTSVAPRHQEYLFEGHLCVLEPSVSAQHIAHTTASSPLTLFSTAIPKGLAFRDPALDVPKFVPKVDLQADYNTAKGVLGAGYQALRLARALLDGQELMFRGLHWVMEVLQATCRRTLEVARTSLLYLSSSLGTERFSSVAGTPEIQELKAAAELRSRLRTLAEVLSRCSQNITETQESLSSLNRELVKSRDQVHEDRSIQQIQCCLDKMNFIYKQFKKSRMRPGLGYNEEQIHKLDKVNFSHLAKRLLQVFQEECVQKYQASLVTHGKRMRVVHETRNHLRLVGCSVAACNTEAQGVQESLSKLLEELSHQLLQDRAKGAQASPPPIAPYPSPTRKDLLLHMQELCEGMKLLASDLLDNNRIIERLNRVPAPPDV

Compound | read-out | method | concentration | remaining binding [%]
c1cncc(-c2cccc(Nc3nccc(NC4CCCCC4)n3)c2)c1 | binding | competition with immobilised ligand | 10 µM | 41
CN(C)c1ncc(F)c(-c2cnn3ncccc23)n1 | binding | – | 1 µM | 99
O=C(NCCCN1CCOCC1)c1ccc(Nc2nccc(-c3cc4ccccc4s3)n2)cc1 | binding | competition with immobilised ligand | 1 µM | 96
Cc1cc(C)c(-n2ccn3nc(-c4cccnc4)cc23)cc1NC(=O)c1cc(C#N)cc(S(F)(F)(F)(F)F)c1 | cell-free assay | competition with immobilised ligand | 0.1 µM | 59.9
N[C@H]1CCN(c2nccc(-c3cnn4ncccc34)n2)C1 | binding | – | 1 µM | 91
CN(C)CC#Cc1ccc(OCCCc2sc(N3CCc4cccc(C(=O)Nc5nc6ccccc6s5)c4C3)nc2C(=O)O)c(F)c1 | cell-free assay | competition with immobilised ligand | 1 µM | 100
F[C@@H]1CCN(c2nccc(-c3cnn4ncccc34)n2)C1 | binding | – | 1 µM | 100
O=C(NCC1CCOCC1)c1n[nH]cc1NC(=O)c1c(F)cccc1F | binding | competition with immobilised ligand | 1 µM | 81
CC1=C(C#N)[C@@H](c2ccc3[nH]nc(C)c3c2)C(C#N)=C(c2ccc(Cl)cc2)N1 | cell-free assay | competition with immobilised ligand | 1 µM | 100
Nc1ncc2c(n1)-c1c([nH]c3ccc(C#CC4CC4)cc13)CCCC2 | binding | competition with immobilised ligand | 1 µM | 83
CN(CCCC(F)(F)F)c1nccc(-c2cnn3ncccc23)n1 | binding | – | 1 µM | 100
CC(C)(O)c1cncc(-c2nc3ccc(F)cc3n2C2CC2)c1 | cell-free assay | competition with immobilised ligand | 1 µM | 100
Cc1cnn2ncc(-c3ccnc(N(C)C)n3)c2c1 | binding | – | 1 µM | 96
CNC(=O)Nc1ccc2c(c1)CC[C@@]21OC(=O)N(CC(=O)N(Cc2ccc(F)cc2)[C@@H](C)C(F)(F)F)C1=O | cell-free assay | competition with immobilised ligand | 1 µM | 51
COc1cnc(Nc2cccc(S(N)(=O)=O)c2)nc1N1CCN(c2ccccc2)C(=O)C1 | binding | competition with immobilised ligand | 1 µM | 50
Nc1cnc(N2CCc3cc(S(=O)(=O)Nc4c(F)cc(Cl)cc4F)cc(N4CCCC4=O)c32)nc1 | cell-free assay | competition with immobilised ligand | 1 µM | 95
O=C(c1ccc(Nc2nccc(-c3cc4ccccc4s3)n2)cc1)N1CCC(N2CCCC2)CC1 | binding | competition with immobilised ligand | 1 µM | 31
C[C@@H]1CCN(c2nccc(-c3cnn4ncccc34)n2)C1 | binding | – | 1 µM | 82
O=C(c1ccc(Nc2ncc(Cl)c(-c3cc4ccccc4s3)n2)cc1)N1CCC(N2CCCC2)CC1 | binding | competition with immobilised ligand | 1 µM | 21
CCN1CCN(Cc2ccc(C(=O)Nc3ccc(C)c(Oc4ccc5c(c4)CC(=O)N5)c3)cc2C(F)(F)F)CC1 | binding | competition with immobilised ligand | 1 µM | 100
